The source made the active and inactive calls. The rule behind the calls is not given here.
Tests used:
[1] = molecular target: Serine/threonine-protein kinase 35 (Homo sapiens) (UniProt Q8TDR2); assay: Inhibition of STK35 (unknown origin) assessed as remaining activity at 1 uM by Kinome scan method relative to control
[2] = molecular target: Calcium/calmodulin-dependent protein kinase type II subunit gamma (Homo sapiens) (UniProt Q13555); assay: Inhibition of CAMK2G (unknown origin) assessed as remaining activity at 1 uM by Kinome scan method relative to control
Calcium/calmodulin-dependent protein kinase type II subunit gamma (Homo sapiens), sequence (Q13555 whole entry): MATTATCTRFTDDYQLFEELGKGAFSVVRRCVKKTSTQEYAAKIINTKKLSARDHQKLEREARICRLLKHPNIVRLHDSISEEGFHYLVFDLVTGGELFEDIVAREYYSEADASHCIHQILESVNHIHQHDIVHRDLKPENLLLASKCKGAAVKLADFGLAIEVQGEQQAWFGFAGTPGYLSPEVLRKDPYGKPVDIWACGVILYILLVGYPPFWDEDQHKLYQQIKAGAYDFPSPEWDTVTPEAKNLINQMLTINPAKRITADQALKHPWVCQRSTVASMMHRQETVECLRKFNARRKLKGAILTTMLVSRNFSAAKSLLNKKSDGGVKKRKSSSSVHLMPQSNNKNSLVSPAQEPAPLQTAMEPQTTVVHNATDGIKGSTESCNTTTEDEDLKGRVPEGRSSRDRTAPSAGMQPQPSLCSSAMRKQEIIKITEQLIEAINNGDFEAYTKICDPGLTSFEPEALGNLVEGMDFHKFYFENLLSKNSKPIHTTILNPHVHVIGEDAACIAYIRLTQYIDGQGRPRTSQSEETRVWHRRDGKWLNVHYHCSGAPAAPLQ
Outline: (§1)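 Active-site-dependent competition-binding profiling (KINOMEscan) at 1 μM against a 468-kinase panel; compound supplied from a 10 mM DMSO stock. Read-out is ctrl% = (test signal − positive control signal)/(negative control signal − positive control signal) × 100. DMSO is the negative control (100%) and a control compound the positive control (0%). Lower ctrl% means tighter binding.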

[3] = system: Tyrosine-protein kinase ABL1 (Homo sapiens), P00519 [F317L]; assay: Inhibition of phosphorylated ABL1 F317L mutant (unknown origin) assessed as remaining activity at 1 uM by Kinome scan method relative to control
[4] = molecular target: Tyrosine-protein kinase Tec (Homo sapiens) (UniProt P42680); assay: Inhibition of TEC (unknown origin) assessed as remaining activity at 1 uM by Kinome scan method relative to control
Tyrosine-protein kinase Tec (Homo sapiens), sequence (P42680 whole entry): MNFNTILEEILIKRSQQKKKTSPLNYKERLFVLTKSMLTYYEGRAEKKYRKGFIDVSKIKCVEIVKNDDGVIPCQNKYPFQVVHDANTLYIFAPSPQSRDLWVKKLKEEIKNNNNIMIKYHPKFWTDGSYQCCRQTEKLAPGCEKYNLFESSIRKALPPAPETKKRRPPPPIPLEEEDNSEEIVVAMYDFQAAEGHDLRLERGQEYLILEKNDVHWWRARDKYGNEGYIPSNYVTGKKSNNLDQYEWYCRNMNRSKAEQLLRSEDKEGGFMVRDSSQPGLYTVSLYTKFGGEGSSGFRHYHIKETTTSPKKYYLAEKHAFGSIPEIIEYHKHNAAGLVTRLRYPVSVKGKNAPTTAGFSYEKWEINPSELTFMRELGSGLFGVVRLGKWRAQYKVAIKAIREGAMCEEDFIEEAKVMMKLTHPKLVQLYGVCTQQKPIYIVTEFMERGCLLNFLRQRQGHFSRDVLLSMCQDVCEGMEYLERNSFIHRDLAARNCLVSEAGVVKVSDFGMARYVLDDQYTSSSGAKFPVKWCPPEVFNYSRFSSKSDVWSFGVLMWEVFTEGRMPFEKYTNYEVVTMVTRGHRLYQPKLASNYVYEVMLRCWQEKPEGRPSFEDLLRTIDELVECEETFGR

[5] = system: Serine/threonine-protein kinase B-raf (Homo sapiens), P15056 [V600E]; assay: Inhibition of BRAF V600E mutant (unknown origin) assessed as remaining activity at 1 uM by Kinome scan method relative to control
Outline: (§2)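 Active-site-dependent competition-binding (KINOMEscan) panel of 468 kinases, test compound at 1 μM (from a 10 mM DMSO stock). Read-out is ctrl% = (test signal − positive control signal)/(negative control signal − positive control signal) × 100. DMSO is the negative control (100%) and a control compound is the positive control (0%). Lower ctrl% means tighter binding.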

[6] = molecular target: Serine/threonine-protein kinase pim-2 (Homo sapiens) (UniProt Q9P1W9); assay: Inhibition of PIM2 (unknown origin) assessed as remaining activity at 1 uM by Kinome scan method relative to control
[7] = molecular target: Serine/threonine-protein kinase PAK 2 (Homo sapiens) (UniProt Q13177); assay: Inhibition of PAK2 (unknown origin) assessed as remaining activity at 1 uM by Kinome scan method relative to control
[8] = molecular target: Serine/threonine-protein kinase TAO3 (Homo sapiens, UniProt Q9H2K8); assay: Inhibition of TAOK3 (unknown origin) in presence of ATP by enzymatic assay
HepG2 = assay: Induction of apoptosis in human HepG2 cells overexpressing MST2 assessed as late apoptosis cells at 3 uM by annexinV staining (Rvb =2.01 %); assay type: functional
[9] = molecular target: Proto-oncogene tyrosine-protein kinase ROS (Homo sapiens) (UniProt P08922); assay: Inhibition of ROS1 (unknown origin) assessed as remaining activity at 1 uM by Kinome scan method relative to control
[10] = molecular target: Tyrosine-protein kinase Fyn (Homo sapiens) (UniProt P06241); assay: Inhibition of FYN (unknown origin) assessed as remaining activity at 1 uM by Kinome scan method relative to control
Tyrosine-protein kinase Fyn (Homo sapiens), sequence (P06241 2-537 limits assumed): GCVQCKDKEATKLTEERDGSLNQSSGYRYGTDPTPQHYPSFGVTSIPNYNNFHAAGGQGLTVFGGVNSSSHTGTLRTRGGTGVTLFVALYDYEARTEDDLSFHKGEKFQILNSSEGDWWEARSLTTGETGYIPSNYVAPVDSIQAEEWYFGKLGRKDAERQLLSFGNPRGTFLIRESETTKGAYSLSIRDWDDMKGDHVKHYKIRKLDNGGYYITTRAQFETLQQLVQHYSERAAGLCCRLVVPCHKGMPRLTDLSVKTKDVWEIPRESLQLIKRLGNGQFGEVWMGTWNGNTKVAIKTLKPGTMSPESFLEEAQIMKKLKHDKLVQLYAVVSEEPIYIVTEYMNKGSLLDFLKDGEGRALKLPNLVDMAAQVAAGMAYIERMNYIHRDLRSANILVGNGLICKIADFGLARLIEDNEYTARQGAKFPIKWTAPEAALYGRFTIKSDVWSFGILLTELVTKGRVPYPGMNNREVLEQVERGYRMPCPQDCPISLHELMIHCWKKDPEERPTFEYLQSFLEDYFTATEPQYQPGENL

[11] = system: Epidermal growth factor receptor (Homo sapiens), P00533 [L858R]; assay: Inhibition of EGFR L858R mutant (unknown origin) assessed as remaining activity at 1 uM by Kinome scan method relative to control
[12] = Acute toxicity in wild-type mouse assessed as low level in oval cell expansion by at 1 mg/kg,ip administrated daily for 2 months by immunohistochemical staining; assay type: organism-based; conditions: in vivo, 1460 h
[13] = system: Epidermal growth factor receptor (Homo sapiens), P00533 [L858R,T790M]; assay: Inhibition of EGFR L858R/T790M mutant (unknown origin) assessed as remaining activity at 1 uM by Kinome scan method relative to control
[14] = system: Mast/stem cell growth factor receptor Kit (Homo sapiens), P10721 [D816H]; assay: Inhibition of KIT D816H mutant (unknown origin) assessed as remaining activity at 1 uM by Kinome scan method relative to control
[15] = system: Receptor-type tyrosine-protein kinase FLT3 (Homo sapiens), P36888 [D835H]; assay: Inhibition of FLT3 D835H mutant (unknown origin) assessed as remaining activity at 1 uM by Kinome scan method relative to control
[16] = molecular target: Calcium/calmodulin-dependent protein kinase type 1 (Homo sapiens) (UniProt Q14012); assay: Inhibition of CAMK1 (unknown origin) assessed as remaining activity at 1 uM by Kinome scan method relative to control
Outline: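 KINOMEscan active-site-dependent competition-binding panel of 468 kinases, compound at 1 μM from a DMSO stock. Result reported as ctrl% = (test signal − positive control signal)/(negative control signal − positive control signal) × 100. The negative control is DMSO (100%) and the positive control is a control compound (0%). Lower ctrl% means tighter binding.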

[17] = molecular target: Cyclin-dependent kinase 17 (Homo sapiens) (UniProt Q00537); assay: Inhibition of PCTK2 (unknown origin) assessed as remaining activity at 1 uM by Kinome scan method relative to control
[18] = molecular target: MAP kinase-activated protein kinase 2 (Homo sapiens) (UniProt P49137); assay: Inhibition of MAPKAPK2 (unknown origin) assessed as remaining activity at 1 uM by Kinome scan method relative to control
MAP kinase-activated protein kinase 2 (Homo sapiens), sequence (P49137 whole entry, looked up): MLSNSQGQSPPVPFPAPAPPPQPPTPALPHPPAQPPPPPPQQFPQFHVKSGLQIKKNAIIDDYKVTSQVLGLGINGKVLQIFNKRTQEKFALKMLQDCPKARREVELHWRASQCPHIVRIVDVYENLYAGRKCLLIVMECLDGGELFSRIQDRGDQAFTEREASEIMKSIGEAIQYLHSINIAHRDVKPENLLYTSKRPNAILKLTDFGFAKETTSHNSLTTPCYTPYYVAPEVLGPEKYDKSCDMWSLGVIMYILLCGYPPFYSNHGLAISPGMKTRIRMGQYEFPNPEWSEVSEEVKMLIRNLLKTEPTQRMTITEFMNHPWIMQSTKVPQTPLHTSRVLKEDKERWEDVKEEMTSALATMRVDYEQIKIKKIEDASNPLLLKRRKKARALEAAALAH

[19] = system: Proto-oncogene tyrosine-protein kinase receptor Ret (Homo sapiens), P07949 [V804M]; assay: Inhibition of RET V804M (unknown origin) assessed as remaining activity at 1 uM by Kinome scan method relative to control
[20] = molecular target: Activin receptor type-2A (Homo sapiens) (UniProt P27037); assay: Inhibition of ACVR2A (unknown origin) assessed as remaining activity at 1 uM by Kinome scan method relative to control; outline: as §2
Activin receptor type-2A (Homo sapiens), sequence (P27037 whole entry): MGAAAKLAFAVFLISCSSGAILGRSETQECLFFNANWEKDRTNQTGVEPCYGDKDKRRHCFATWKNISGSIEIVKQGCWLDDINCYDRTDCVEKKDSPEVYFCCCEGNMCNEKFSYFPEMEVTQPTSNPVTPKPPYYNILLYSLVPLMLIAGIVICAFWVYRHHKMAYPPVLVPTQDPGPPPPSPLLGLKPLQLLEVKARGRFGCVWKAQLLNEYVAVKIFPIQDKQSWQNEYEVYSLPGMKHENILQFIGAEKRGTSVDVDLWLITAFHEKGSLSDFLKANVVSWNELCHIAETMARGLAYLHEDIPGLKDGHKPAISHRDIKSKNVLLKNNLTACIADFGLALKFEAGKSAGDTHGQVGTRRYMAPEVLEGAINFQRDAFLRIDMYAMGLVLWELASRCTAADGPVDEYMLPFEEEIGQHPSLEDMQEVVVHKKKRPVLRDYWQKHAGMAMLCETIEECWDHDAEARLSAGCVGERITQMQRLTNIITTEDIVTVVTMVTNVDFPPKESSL

Mus musculus = assay: Protection against human hepatocyte transplanted FRG mouse assessed as increase in human albumin level at 1 mg/kg, ip administrated once a day and measured within 6 weeks; assay type: functional, organism-based; conditions: Liver
[21] = molecular target: Fibroblast growth factor receptor 1 (Homo sapiens) (UniProt P11362); assay: Inhibition of FGFR1 (unknown origin) assessed as remaining activity at 1 uM by Kinome scan method relative to control
[22] = molecular target: Tyrosine-protein kinase Mer (Homo sapiens) (UniProt Q12866); assay: Inhibition of MERTK (unknown origin) assessed as remaining activity at 1 uM by Kinome scan method relative to control
[23] = molecular target: Serine/threonine-protein kinase WNK3 (Homo sapiens) (UniProt Q9BYP7); assay: Inhibition of WNK3 (unknown origin) assessed as remaining activity at 1 uM by Kinome scan method relative to control
Serine/threonine-protein kinase WNK3 (Homo sapiens), sequence (Q9BYP7 whole entry, canonical isoform): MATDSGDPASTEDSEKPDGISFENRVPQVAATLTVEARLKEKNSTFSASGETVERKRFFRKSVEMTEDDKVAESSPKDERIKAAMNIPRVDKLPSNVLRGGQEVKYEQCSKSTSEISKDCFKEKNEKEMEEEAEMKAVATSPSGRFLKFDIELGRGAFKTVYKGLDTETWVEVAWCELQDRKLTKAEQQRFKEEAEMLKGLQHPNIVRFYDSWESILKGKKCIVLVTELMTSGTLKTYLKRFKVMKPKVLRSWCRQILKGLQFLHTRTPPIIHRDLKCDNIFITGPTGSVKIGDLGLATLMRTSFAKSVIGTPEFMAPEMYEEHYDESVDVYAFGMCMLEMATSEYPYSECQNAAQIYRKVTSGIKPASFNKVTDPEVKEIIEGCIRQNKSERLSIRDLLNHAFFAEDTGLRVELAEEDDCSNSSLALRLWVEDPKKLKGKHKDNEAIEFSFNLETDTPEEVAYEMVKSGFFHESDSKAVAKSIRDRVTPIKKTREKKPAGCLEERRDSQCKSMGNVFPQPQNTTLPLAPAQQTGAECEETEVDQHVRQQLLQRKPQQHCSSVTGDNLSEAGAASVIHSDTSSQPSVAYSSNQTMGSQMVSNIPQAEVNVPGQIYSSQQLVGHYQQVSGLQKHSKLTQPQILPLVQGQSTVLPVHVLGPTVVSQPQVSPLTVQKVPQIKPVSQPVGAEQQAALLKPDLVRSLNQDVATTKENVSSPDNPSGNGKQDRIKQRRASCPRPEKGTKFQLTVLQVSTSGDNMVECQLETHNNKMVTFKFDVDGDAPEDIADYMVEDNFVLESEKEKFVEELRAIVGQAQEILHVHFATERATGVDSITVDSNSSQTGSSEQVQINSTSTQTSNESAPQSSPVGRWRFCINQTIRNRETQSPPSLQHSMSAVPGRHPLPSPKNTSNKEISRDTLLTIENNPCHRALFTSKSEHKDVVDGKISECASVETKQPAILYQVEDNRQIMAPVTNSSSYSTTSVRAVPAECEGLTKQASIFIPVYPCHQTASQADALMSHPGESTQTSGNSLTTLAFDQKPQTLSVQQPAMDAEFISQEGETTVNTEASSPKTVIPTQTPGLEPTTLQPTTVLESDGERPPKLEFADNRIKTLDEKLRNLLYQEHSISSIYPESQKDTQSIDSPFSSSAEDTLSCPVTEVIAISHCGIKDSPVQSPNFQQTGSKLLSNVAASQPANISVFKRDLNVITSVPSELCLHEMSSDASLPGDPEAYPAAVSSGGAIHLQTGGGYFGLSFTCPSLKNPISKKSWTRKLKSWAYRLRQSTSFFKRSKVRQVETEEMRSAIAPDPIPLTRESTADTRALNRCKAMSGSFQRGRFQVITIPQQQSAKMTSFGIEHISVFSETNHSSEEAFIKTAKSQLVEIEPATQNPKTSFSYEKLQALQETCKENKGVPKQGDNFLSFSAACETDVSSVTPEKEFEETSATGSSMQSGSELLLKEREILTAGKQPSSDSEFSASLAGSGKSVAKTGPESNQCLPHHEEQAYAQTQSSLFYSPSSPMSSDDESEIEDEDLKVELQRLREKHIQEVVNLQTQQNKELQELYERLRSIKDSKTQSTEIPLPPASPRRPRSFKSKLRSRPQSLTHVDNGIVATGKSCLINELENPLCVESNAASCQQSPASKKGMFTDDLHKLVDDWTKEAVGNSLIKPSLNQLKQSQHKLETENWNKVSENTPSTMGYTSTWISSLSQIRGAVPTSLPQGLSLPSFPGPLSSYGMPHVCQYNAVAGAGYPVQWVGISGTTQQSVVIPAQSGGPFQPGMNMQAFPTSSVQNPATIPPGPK

[24] = molecular target: Phosphatidylinositol 4,5-bisphosphate 3-kinase catalytic subunit delta isoform (Homo sapiens) (UniProt O00329); assay: Inhibition of PIK3CD (unknown origin) assessed as remaining activity at 1 uM by Kinome scan method relative to control
[25] = molecular target: Cyclin-dependent kinase 2 (Homo sapiens) (UniProt P24941); assay: Inhibition of CDK2 (unknown origin) assessed as remaining activity at 1 uM by Kinome scan method relative to control; outline: as §1
[26] = molecular target: Aurora kinase A (Homo sapiens) (UniProt O14965); assay: Inhibition of AURKA (unknown origin) assessed as remaining activity at 1 uM by Kinome scan method relative to control; outline: as §2
Aurora kinase A (Homo sapiens), sequence (O14965 whole entry): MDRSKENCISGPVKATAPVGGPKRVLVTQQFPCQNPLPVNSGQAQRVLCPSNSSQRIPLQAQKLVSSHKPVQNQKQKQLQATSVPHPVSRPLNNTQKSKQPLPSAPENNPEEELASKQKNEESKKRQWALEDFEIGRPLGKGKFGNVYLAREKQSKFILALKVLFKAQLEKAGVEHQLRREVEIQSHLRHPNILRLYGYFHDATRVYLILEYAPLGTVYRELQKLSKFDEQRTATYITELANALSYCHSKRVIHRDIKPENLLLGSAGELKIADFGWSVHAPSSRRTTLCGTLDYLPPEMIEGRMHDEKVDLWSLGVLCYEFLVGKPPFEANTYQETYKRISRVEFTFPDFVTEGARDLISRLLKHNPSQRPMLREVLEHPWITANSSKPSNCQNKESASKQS

## CN1C(=O)c2sccc2N(C)c2nc(Nc3ccc(S(N)(=O)=O)cc3)ncc21
[1]
  Activity: 100%
[2]
  Activity: 100%
[3]
  Activity: 14%
[4]
  Activity: 100%
[5]
  Activity: 100%
[6]
  Activity: 100%
[7]
  Activity: 84%
[8]
  IC50: 254 nM
HepG2
  Activity: 1.54%
[9]
  Activity: 100%
[10]
  Activity: 100%
[11]
  Activity: 100%
[12]
  Activity: Toxic
[13]
  Activity: 77%
[14]
  Activity: 85%
[15]
  Activity: 67%
[16]
  Activity: 95%
[17]
  Activity: 86%
[18]
  Activity: 91%
[19]
  Activity: 92%
[20]
  Activity: 100%
Mus musculus
  Activity: Active
[21]
  Activity: 88%
[22]
  Activity: 100%
[23]
  Activity: 71%
[24]
  Activity: 47%
[25]
  Activity: 90%
[26]
  Activity: 0.05%

Reference: ChEMBL document CHEMBL5705905, “Pharmacological targeting of kinases MST1 and MST2 augments tissue repair and regeneration” (Sci Transl Med, 2016)
